IC50 and inhibition in vivo data for 20 compounds are collected here from ChEMBL document CHEMBL1131138, “A novel class of orally active non-peptide bradykinin B2 receptor antagonists. 3. Discovering bioisosteres of the imidazo[1,2-a] pyridine moiety” (J Med Chem, 1998).

For experiment [1], the target named is T1, B2 bradykinin receptor (Homo sapiens, UniProt P30411).
T1 sequence (P30411 whole entry): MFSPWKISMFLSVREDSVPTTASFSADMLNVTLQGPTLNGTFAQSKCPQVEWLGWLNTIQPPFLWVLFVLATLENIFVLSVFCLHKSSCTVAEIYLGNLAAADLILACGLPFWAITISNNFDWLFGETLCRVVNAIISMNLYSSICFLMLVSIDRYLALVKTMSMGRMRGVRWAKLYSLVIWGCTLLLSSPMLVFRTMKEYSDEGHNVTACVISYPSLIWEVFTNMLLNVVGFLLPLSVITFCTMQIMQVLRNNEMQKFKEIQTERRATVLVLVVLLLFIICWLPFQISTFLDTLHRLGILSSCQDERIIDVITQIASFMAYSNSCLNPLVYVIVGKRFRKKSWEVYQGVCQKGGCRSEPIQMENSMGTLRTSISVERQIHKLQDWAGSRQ
Nature of the experiment: Inhibition specific binding of [3H]BK (1.0 nM) to human Bradykinin receptor B2 which was expressed in CHO (Chinese hamster ovary) cells by 50%. The experiment is classed as cell-based. In a few lines:
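CHO (dhfr−) cells stably expressing human B2 receptor, seeded at 3.0 × 10^4 cells/well and cultured 1 day. Whole cells incubated with 1.0 nM [3H]BK plus compound for 2 h at 4 °C in HEPES/N-methyl-D-glucamine buffer pH 7.2 with bacitracin, enalaprilat and BSA. Washed, solubilized in SDS/NaOH and counted. Nonspecific binding with 1 μM BK; DMSO below 3%; three experiments.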

Experiment [2] concerns the target T2, B2 bradykinin receptor (Cavia porcellus, UniProt O70526).
T2 sequence (O70526 whole entry): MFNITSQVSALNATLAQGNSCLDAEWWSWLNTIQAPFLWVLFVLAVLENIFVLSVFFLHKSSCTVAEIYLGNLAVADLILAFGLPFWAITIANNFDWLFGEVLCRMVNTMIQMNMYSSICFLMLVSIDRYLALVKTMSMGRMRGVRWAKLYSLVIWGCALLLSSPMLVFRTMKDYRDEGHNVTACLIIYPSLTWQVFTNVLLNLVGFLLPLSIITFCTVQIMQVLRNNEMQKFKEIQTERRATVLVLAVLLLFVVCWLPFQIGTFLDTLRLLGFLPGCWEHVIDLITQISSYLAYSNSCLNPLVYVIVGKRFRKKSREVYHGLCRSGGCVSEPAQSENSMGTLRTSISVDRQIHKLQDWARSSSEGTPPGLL
Nature of the experiment: Concentration required to inhibit specific binding of [ 3H]BK (0.06 nM) to Bradykinin receptor B2 in guinea pig ileum membrane preparations by 50%. The class given is cell membranes. In a few lines:
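Ileal membranes from male Hartley guinea pigs (0.2 mg protein/mL) in TES buffer pH 6.8 with phenanthroline, bacitracin, DTT, captopril and BSA. Incubated with 0.06 nM [3H]BK plus compound for 60 min at room temperature, then filtered through GF/B and counted by scintillation.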

Experiment [3] concerns Cavia porcellus. Description: Compound tested in vivo for inhibition of Bradykinin induced Bronchoconstriction in anaesthetized guinea pig at 1 mg/kg, po. The class given is functional. The gist of the method:
(§1)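 Male Hartley guinea pigs (470–750 g), fasted overnight, anesthetized with ip pentobarbital (30 mg/kg) and ventilated at 10 mL/kg, 60 breaths/min. Given alcuronium (0.5 mg/kg iv) and propranolol (10 mg/kg sc). BK 5 μg/kg iv, with bronchoconstriction read as peak pulmonary insufflation pressure (modified Konzett–Rössler).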

Experiment [4] has as its target T1, B2 bradykinin receptor. Description: Concentration required to inhibit specific binding of [3H]BK (1.2 nM) to A-431 cells (human epidermoid carcinoma) which express Bradykinin receptor B2 by 50%. The experiment is classed as cell-based.
In experiment [5] the test system is Cavia porcellus. Description: In vivo inhibition of Bradykinin induced Bronchoconstriction in anaesthetized guinea pig following 1 mg/kg p.o. The experiment is classed as functional. The conditions noted are these: route oral. The gist of the method:
as §1

The subject of experiment [6] is Cavia porcellus. Description: Inhibition of Bradykinin induced Bronchoconstriction in anaesthetized guinea pig at 0.32mg/kg, po. The experiment is classed as functional. The gist of the method:
as §1

One may read the IC50 as the concentration needed to halve the response being measured. A higher IC50 goes with a need for much substance. For orientation: inhibition in vivo means the drop in the measured response relative to a control, in per cent. Read a high inhibition in vivo as a strong effect.

Consider `CNC(=O)c1ccc(/C=C/C(=O)NCC(=O)N(C)c2ccc(C)c(COc3cccc4c3nc(OC)n4C)c2C)cc1`, for which the IC50 at B2 bradykinin receptor [1] was 7.2 nM; at B2 bradykinin receptor [2] it was 1.6 nM. In addition, in the experiment on Cavia porcellus [3], the inhibition in vivo at 1 mg/kg came out at 59.7%.

As for `CNC(=O)c1ccc(/C=C/C(=O)NCC(=O)N(C)c2ccc(Cl)c(COCc3cccc(C)n3)c2Cl)cc1`, the IC50 on B2 bradykinin receptor [1], at B2 bradykinin receptor [2] and at B2 bradykinin receptor [4] was greater than 10000 nM in each case.

On to `CNC(=O)c1ccc(/C=C/C(=O)NCC(=O)N(C)c2ccc(Cl)c(COc3cccc4cnc(C)cc34)c2Cl)cc1`, for which the IC50 at B2 bradykinin receptor [2] and at B2 bradykinin receptor [4] was greater than 10000 nM in each case.

As to `CNC(=O)c1ccc(/C=C/C(=O)NCC(=O)N(C)c2ccc(Cl)c(COc3cccnc3-n3c(C)ccc3C)c2Cl)cc1`, the IC50 at B2 bradykinin receptor [1] amounted to 2000 nM; at B2 bradykinin receptor [2], 350 nM; on B2 bradykinin receptor [4], 3500 nM.

Regarding `CNC(=O)c1ccc(/C=C/C(=O)NCC(=O)N(C)c2ccc(Cl)c(COc3ccc4ccc(C)nc4c3)c2Cl)cc1`, the IC50 at B2 bradykinin receptor [2] and on B2 bradykinin receptor [4] was greater than 10000 nM in each case.

`CNC(=O)c1ccc(/C=C/C(=O)NCC(=O)N(C)c2ccc(Cl)c(COc3cccc4oc(C)nc34)c2Cl)cc1`: the IC50 at B2 bradykinin receptor [1] came to 1100 nM; at B2 bradykinin receptor [2] it was 380 nM; on B2 bradykinin receptor [4], 860 nM.

`Cc1ccc2cccc(OCc3c(Cl)ccc(N(C)C(=O)CNC(=O)/C=C/c4cccc(C(=O)N(C)C)c4)c3Cl)c2n1`: the IC50 at B2 bradykinin receptor [2] worked out at 1.1 nM; on B2 bradykinin receptor [4], 14 nM.

With `CCc1nc2c(OCc3c(Cl)ccc(N(C)C(=O)CNC(=O)/C=C/c4ccc(C(=O)NC)cc4)c3Cl)cccc2n1C`, the half-maximal inhibitory concentration (IC50) at B2 bradykinin receptor [1] turned out to be 22 nM; at B2 bradykinin receptor [2] it was 8.7 nM. The same compound showed an inhibition in vivo at 1 mg/kg in the experiment with Cavia porcellus [3] of 31.7%.

For the compound `CNC(=O)c1ccc(/C=C/C(=O)NCC(=O)N(C)c2ccc(Cl)c(COc3cccc4c3nc(OC)n4C)c2Cl)cc1`, the concentration for half-maximal inhibition (IC50) at B2 bradykinin receptor [1] was determined as 2.2 nM; on B2 bradykinin receptor [2], 0.83 nM. Besides, the inhibition in vivo at 1 mg/kg with Cavia porcellus [3] turned out to be 21.7%.

For `CNC(=O)c1ccc(/C=C/C(=O)NCC(=O)N(C)c2ccc(Cl)c(COc3cccc4ccc(C)nc34)c2Cl)cc1`, the figures for the IC50 at B2 bradykinin receptor [1], on B2 bradykinin receptor [2] and on B2 bradykinin receptor [4] were 1.1 nM, 0.51 nM and 1.3 nM, respectively. Also, at 1 mg/kg the inhibition in vivo with Cavia porcellus [5] was 81.9%. Also, the inhibition in vivo at 0.32 mg/kg in the experiment on Cavia porcellus [6] worked out at 67.4%.

Regarding `CC(=O)Nc1ccc(/C=C/C(=O)NCC(=O)N(C)c2ccc(Cl)c(COc3cccc4ncc(C)nc34)c2Cl)cc1`, the IC50 came out at 2.5 nM on B2 bradykinin receptor [1] and 2.4 nM at B2 bradykinin receptor [2]. For the same compound, the inhibition in vivo at 1 mg/kg in the experiment on Cavia porcellus [3] stood at 28.6%.

Take `Cc1ccc2cccc(OCc3c(Cl)ccc(N(C)C(=O)CNC(=O)/C=C/c4ccc(N5CCCC5=O)cc4)c3Cl)c2n1`: the IC50 was found to be 3.2 nM on B2 bradykinin receptor [1] and 0.55 nM at B2 bradykinin receptor [2]. The inhibition in vivo at 1 mg/kg in the experiment with Cavia porcellus [5] turned out to be 85.3%. In the experiment on Cavia porcellus [6], this compound had an inhibition in vivo at 0.32 mg/kg of 44.7%.

Take `Cc1ccc2cccc(OCc3c(Cl)ccc(N(C)C(=O)CNC(=O)/C=C/c4ccc(/C=C/c5ccncc5)nc4)c3Cl)c2n1`: the IC50 at B2 bradykinin receptor [1] stood at 0.51 nM; at B2 bradykinin receptor [2] it was 0.76 nM. In the experiment with Cavia porcellus [5], this compound displayed an inhibition in vivo at 1 mg/kg of 87.3%. In addition, the inhibition in vivo at 0.32 mg/kg in the experiment on Cavia porcellus [6] turned out to be 43.6%.

Turning to `CNC(=O)c1ccc(/C=C/C(=O)NCC(=O)N(C)c2ccc(Cl)c(COc3cccc4ncc(C)nc34)c2Cl)cc1`, the 50% inhibitory concentration (IC50) on B2 bradykinin receptor [1] amounted to 5.2 nM; at B2 bradykinin receptor [2], 1 nM; on B2 bradykinin receptor [4], 3.1 nM.

On to `Cc1ccc2cccc(OCc3c(Cl)ccc(N(C)C(=O)CNC(=O)/C=C/c4ccc(C(=O)N(C)C)cc4)c3Cl)c2n1`, for which the IC50 stood at 3.9 nM on B2 bradykinin receptor [1] and 1.3 nM at B2 bradykinin receptor [2]. In the experiment with Cavia porcellus [5], this compound gave an inhibition in vivo at 1 mg/kg of 89.7%. Further, the inhibition in vivo at 0.32 mg/kg in the experiment with Cavia porcellus [6] was 50.8%.

Turning to `CNC(=O)c1ccc(/C=C/C(=O)NCC(=O)N(C)c2ccc(Cl)c(COc3cccc4nc(C)cnc34)c2Cl)cc1`, the figures for the IC50 on B2 bradykinin receptor [1], at B2 bradykinin receptor [2] and at B2 bradykinin receptor [4] were 2900 nM, 170 nM and 4300 nM, respectively.

`CNC(=O)c1ccc(/C=C/C(=O)NCC(=O)N(C)c2ccc(Cl)c(COc3cccc4cnc(C)nc34)c2Cl)cc1`: the IC50 turned out to be 56 nM at B2 bradykinin receptor [1], 110 nM on B2 bradykinin receptor [2] and 59 nM at B2 bradykinin receptor [4].

For the compound `COc1nc2c(OCc3c(C)ccc(N(C)C(=O)CNC(=O)/C=C/c4ccc(NC(C)=O)nc4)c3C)cccc2n1C`, the IC50 on B2 bradykinin receptor [1] is 8.5 nM; at B2 bradykinin receptor [2] it was 0.94 nM. In the experiment on Cavia porcellus [5], this compound returned an inhibition in vivo at 1 mg/kg of 98.4%. In addition, in the experiment on Cavia porcellus [6], the inhibition in vivo at 0.32 mg/kg is 75.2%.

For the compound `CNC(=O)c1ccc(/C=C/C(=O)NCC(=O)N(C)c2ccc(Cl)c(COc3cccc4c3nc(C)n4C)c2Cl)cc1`, the IC50 was 67 nM on B2 bradykinin receptor [1], 9.1 nM on B2 bradykinin receptor [2] and 43 nM at B2 bradykinin receptor [4].

For the compound `Cc1ccc2cccc(OCc3c(Cl)ccc(N(C)C(=O)CNC(=O)/C=C/c4cccnc4)c3Cl)c2n1`, the values for the IC50 at B2 bradykinin receptor [1] and on B2 bradykinin receptor [2] were 470 nM and 0.79 nM, respectively. Moreover, the inhibition in vivo at 1 mg/kg in the experiment with Cavia porcellus [5] was 97.2%. In the experiment with Cavia porcellus [6], this compound came in with an inhibition in vivo at 0.32 mg/kg of 63.7%.
